The values that follow come from ChEMBL document CHEMBL5357066, “Development of Novel Membrane Disrupting Lipoguanidine Compounds Sensitizing Gram-Negative Bacteria to Antibiotics” (ACS Med Chem Lett, 2024).

For test [1], the system named is Pseudomonas aeruginosa. The test can be described thus: Antibacterial activity against Pseudomonas aeruginosa NCTC 13437 assessed as bacterial growth inhibition incubated for overnight by microbroth dilution method. Format: functional. The gist of the method:
(§1)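 Broth microdilution in Tryptic Soy Broth. DMSO stocks were diluted in TSB as 2-fold series. Overnight TSB cultures were back-diluted to OD 0.01 and mixed 1:1 with compound. Incubation was overnight at 37 °C. MIC was the lowest concentration without visible growth (<0.1 OD600). DMSO vehicle was checked at equivalent concentrations.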
Background: Broth dilution looks for growth in wells or tubes with falling amounts of substance.

Test [2] relates to Staphylococcus aureus. The test can be described thus: Antibacterial activity against methicillin sensitive Staphylococcus aureus ATCC 9144 assessed as bacterial growth inhibition incubated for overnight by microbroth dilution method. Format: functional. The gist of the method: (§2)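 Microbroth dilution in Tryptic Soy Broth. DMSO stocks were diluted in TSB as 2-fold series. Overnight TSB cultures were back-diluted to OD 0.01 and mixed 1:1 with compound. Incubation was overnight at 37 °C. MIC is the lowest concentration with no visible growth (<0.1 OD600). DMSO at equivalent concentrations was checked.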

Test [3] concerns Staphylococcus aureus. The test can be described thus: Antibacterial activity against methicillin resistant Staphylococcus aureus NCTC 13616 assessed as bacterial growth inhibition incubated for overnight by microbroth dilution method. It is filed as functional. An outline of the steps:
as §2

Test [4] concerns Staphylococcus aureus. The test can be described thus: Antibacterial activity against methicillin resistant Staphylococcus aureus USA 300 assessed as bacterial growth inhibition incubated for overnight by microbroth dilution method. Format: functional. An outline of the steps:
as §2

In test [5] the test system is Enterococcus faecalis. The test can be described thus: Antibacterial activity against vancomycin resistant Enterococcus faecalis NCTC 12201 assessed as bacterial growth inhibition incubated for overnight by microbroth dilution method. It is filed as functional. The gist of the method:
as §2

In a further test the test system is Enterococcus faecium. The test can be described thus: Antibacterial activity against vancomycin resistant Enterococcus faecium NCTC 12204 assessed as bacterial growth inhibition incubated for overnight by microbroth dilution method. It is filed as functional. An outline of the steps:
as §2

Test [6] relates to Acinetobacter baumannii. The test can be described thus: Antibacterial activity against Acinetobacter baumannii AYE assessed as bacterial growth inhibition incubated for overnight by microbroth dilution method. It is filed as functional. The gist of the method: as §1
Test [7] deals with Acinetobacter baumannii. The test can be described thus: Antibacterial activity against Acinetobacter baumannii ATCC 17978 assessed as bacterial growth inhibition incubated for overnight by microbroth dilution method. Format: functional. An outline of the steps:
as §1

The subject of test [8] is Pseudomonas aeruginosa. The test can be described thus: Antibacterial activity against Pseudomonas aeruginosa PAO1 assessed as bacterial growth inhibition incubated for overnight by microbroth dilution method. It is filed as functional. The gist of the method: as §1
Test [9] concerns Escherichia coli. The test can be described thus: Antibacterial activity against Escherichia coli NCTC 12923 assessed as bacterial growth inhibition incubated for overnight by microbroth dilution method. Format: functional. The gist of the method:
as §1

Test [10] has as its system Klebsiella pneumoniae. The test can be described thus: Synergistic antibacterial activity against Klebsiella pneumoniae NCTC 13368 assessed as rifampicin MIC at <=0.25 times MIC incubated for overnight by microbroth dilution checkerboard assay. It is filed as functional. The gist of the method:
(§3)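 Checkerboard microdilution under MIC conditions (TSB, overnight, 37 °C). Two-fold series of each agent were combined on one plate before bacteria were added, and single-agent MICs were measured on the same plate. FIC = sum of combination MIC/alone MIC for each agent, taken from the most synergistic well. Three independent repeats, mean ± SD. ≤0.5 was taken as strong synergy and 0.5–<1 as weak.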

Test [11] concerns Klebsiella pneumoniae. The test can be described thus: Synergistic antibacterial activity against […] Klebsiella pneumoniae M6 assessed as rifampicin MIC at <=0.25 times MIC incubated for overnight by microbroth dilution checkerboard assay. Format: functional. An outline of the steps: (§4)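 Checkerboard run under the MIC conditions (TSB, overnight, 37 °C). Antibiotic and lipoguanidine 2-fold series were combined on one plate before bacteria were added. Growth/no-growth was scored as for the MIC (<0.1 OD600). Single-agent MICs were measured on the same plates. Three independent repeats were done.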

Test [12] deals with Acinetobacter baumannii. The test can be described thus: Synergistic antibacterial activity against Acinetobacter baumannii AYE assessed as rifampicin MIC at <=0.25 times MIC incubated for overnight by microbroth dilution checkerboard assay. It is filed as functional. An outline of the steps: as §3
Test [13] relates to Acinetobacter baumannii. The test can be described thus: Synergistic antibacterial activity against Acinetobacter baumannii ATCC 17978 assessed as rifampicin MIC at <=0.25 times MIC incubated for overnight by microbroth dilution checkerboard assay. It is filed as functional. The gist of the method:
as §3

In test [14] the test system is Pseudomonas aeruginosa. The test can be described thus: Synergistic antibacterial activity against Pseudomonas aeruginosa PAO1 assessed as rifampicin MIC at <=0.25 times MIC incubated for overnight by microbroth dilution checkerboard assay. Format: functional. An outline of the steps: (§5)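 Checkerboard microdilution in Tryptic Soy Broth, run like the MIC assay. Overnight TSB cultures were back-diluted to OD 0.01 and added 1:1 to the combined two-fold series of both agents, then incubated overnight at 37 °C. Growth/no-growth was called at <0.1 OD600. MICs alone were read on the same plates. FIC index came from the most synergistic well; three independent repeats, mean ± SD.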

The subject of test [15] is Pseudomonas aeruginosa. The test can be described thus: Synergistic antibacterial activity against Pseudomonas aeruginosa NCTC 13437 assessed as rifampicin MIC at <=0.25 times MIC incubated for overnight by microbroth dilution checkerboard assay. Format: functional. The gist of the method: as §5
In test [16] the test system is Escherichia coli. The test can be described thus: Synergistic antibacterial activity against Escherichia coli NCTC 12923 assessed as rifampicin MIC at <=0.25 times MIC incubated for overnight by microbroth dilution checkerboard assay. Format: functional. An outline of the steps:
as §3

For test [17], the system named is Staphylococcus aureus. The test can be described thus: Antibacterial activity against methicillin sensitive Staphylococcus aureus 1199B assessed as bacterial growth inhibition incubated for overnight by microbroth dilution method. Format: functional. An outline of the steps: as §2
For test [18], the system named is Klebsiella pneumoniae. The test can be described thus: Synergistic antibacterial activity against Klebsiella pneumoniae NCTC 13368 assessed as fold change in rifampicin MIC at <=0.25 times MIC incubated for overnight by microbroth dilution checkerboard assay relative to rifampicin alone. Format: functional. The gist of the method:
as §4

The subject of test [19] is Acinetobacter baumannii. The test can be described thus: Synergistic antibacterial activity against Acinetobacter baumannii AYE assessed as fold change in rifampicin MIC at <=0.25 times MIC incubated for overnight by microbroth dilution checkerboard assay relative to rifampicin alone. Format: functional. The gist of the method:
as §3

Test [20] relates to Acinetobacter baumannii. The test can be described thus: Synergistic antibacterial activity against Acinetobacter baumannii ATCC 17978 assessed as fold change in rifampicin MIC at <=0.25 times MIC incubated for overnight by microbroth dilution checkerboard assay relative to rifampicin alone. Format: functional. An outline of the steps: as §3
Test [21] has as its system Pseudomonas aeruginosa. The test can be described thus: Synergistic antibacterial activity against Pseudomonas aeruginosa PAO1 assessed as fold change in rifampicin MIC at <=0.25 times MIC incubated for overnight by microbroth dilution checkerboard assay relative to rifampicin alone. Format: functional. The gist of the method: as §5
Test [22] has as its system Pseudomonas aeruginosa. The test can be described thus: Synergistic antibacterial activity against Pseudomonas aeruginosa NCTC 13437 assessed as fold change in rifampicin MIC at <=0.25 times MIC incubated for overnight by microbroth dilution checkerboard assay relative to rifampicin alone. Format: functional. An outline of the steps:
as §5

For test [23], the system named is Escherichia coli. The test can be described thus: Synergistic antibacterial activity against Escherichia coli NCTC 12923 assessed as fold change in rifampicin MIC at <=0.25 times MIC incubated for overnight by microbroth dilution checkerboard assay relative to rifampicin alone. It is filed as functional. An outline of the steps:
as §3

Test [24] deals with Klebsiella pneumoniae. The test can be described thus: Antibacterial activity against Klebsiella pneumoniae M6 assessed as bacterial growth inhibition incubated for overnight by microbroth dilution method.
The test system of test [25] is Klebsiella pneumoniae. The test can be described thus: Antibacterial activity against ESBL Klebsiella pneumoniae NCTC 13368 assessed as bacterial growth inhibition incubated for overnight by microbroth dilution method.
Test [26] concerns Enterococcus faecalis. The test can be described thus: Antibacterial activity against vancomycin sensitive Enterococcus faecalis NCTC 775 assessed as bacterial growth inhibition incubated for overnight by microbroth dilution method.

Converted amounts (≈) assume the structure as drawn.

One may read the MIC as the smallest concentration in the dilution series that meets the test's criterion for growth inhibition. In the case of `CCCCC/C=C\C/C=C\CCCCCCCCNC(=N)NCCCCNC(=N)N`, the MIC with Pseudomonas aeruginosa [1] is 64 µg/mL (≈ 152 µM); with Staphylococcus aureus [2] it was 4 µg/mL (≈ 9.51 µM); in the test on Staphylococcus aureus [3], 4 µg/mL (≈ 9.51 µM); in the test on Staphylococcus aureus [4] it was 4 µg/mL (≈ 9.51 µM); with Enterococcus faecalis [5], 8 µg/mL (≈ 19 µM); with Enterococcus faecium, 8 µg/mL (≈ 19 µM). For the same compound, the MIC is greater than 64 µg/mL with Acinetobacter baumannii [6]; 32 µg/mL (≈ 76.1 µM) in the test with Acinetobacter baumannii [7]; 64 µg/mL (≈ 152 µM) with Pseudomonas aeruginosa [8]; 8 µg/mL (≈ 19 µM) in the test on Escherichia coli [9]; no more than 0.125 µg/mL with Klebsiella pneumoniae [10]; no more than 0.125 µg/mL in the test with Klebsiella pneumoniae [11]. Also, the MIC in the test with Acinetobacter baumannii [12] was no more than 0.125 µg/mL; with Acinetobacter baumannii [13], no more than 0.125 µg/mL; with Pseudomonas aeruginosa [14], 2 µg/mL; in the test with Pseudomonas aeruginosa [15], 4 µg/mL; in the test on Escherichia coli [16], 4 µg/mL; with Staphylococcus aureus [17] it was 4 µg/mL (≈ 9.51 µM). Moreover, the minimum inhibitory concentration (MIC) with Klebsiella pneumoniae [24] is 32 µg/mL (≈ 76.1 µM); with Klebsiella pneumoniae [25], greater than 64 µg/mL; in the test with Enterococcus faecalis [26], 8 µg/mL (≈ 19 µM). Moreover, the “fold change (FC)” value in the test on Klebsiella pneumoniae [18], in the test on Acinetobacter baumannii [19], in the test with Acinetobacter baumannii [20], in the test on Pseudomonas aeruginosa [21], in the test on Pseudomonas aeruginosa [22] and in the test on Escherichia coli [23] was “>=4” each time.
Consider `CCCCCCCC/C=C\CCCCCCCCNC(=N)NCCCCCCCCNC(=N)N`, for which the MIC in the test with Pseudomonas aeruginosa [1] is greater than 128 µg/mL; with Staphylococcus aureus [2], 4 µg/mL (≈ 8.35 µM); in the test on Staphylococcus aureus [3], 4 µg/mL (≈ 8.35 µM); with Staphylococcus aureus [4] it was 2 µg/mL (≈ 4.18 µM); in the test with Enterococcus faecalis [5] it was 4 µg/mL (≈ 8.35 µM); in the test on Enterococcus faecium, 4 µg/mL (≈ 8.35 µM). Moreover, the MIC was 16 µg/mL (≈ 33.4 µM) with Acinetobacter baumannii [6]; 16 µg/mL (≈ 33.4 µM) in the test with Acinetobacter baumannii [7]; greater than 128 µg/mL with Pseudomonas aeruginosa [8]; 32 µg/mL (≈ 66.8 µM) in the test with Escherichia coli [9]; 4 µg/mL (≈ 8.35 µM) with Staphylococcus aureus [17]; 64 µg/mL (≈ 134 µM) with Klebsiella pneumoniae [24]. Moreover, the MIC came to 128 µg/mL (≈ 267 µM) in the test with Klebsiella pneumoniae [25] and 4 µg/mL (≈ 8.35 µM) in the test with Enterococcus faecalis [26].
As for `CCCCCCCC/C=C\CCCCCCCCNC(=N)NCCN(CCN)CCN`, the minimum inhibitory concentration (MIC) was 32 µg/mL (≈ 72.9 µM) in the test on Pseudomonas aeruginosa [1]; 8 µg/mL (≈ 18.2 µM) with Staphylococcus aureus [2]; 4 µg/mL (≈ 9.12 µM) in the test on Staphylococcus aureus [3]; 4 µg/mL (≈ 9.12 µM) in the test with Staphylococcus aureus [4]; 4 µg/mL (≈ 9.12 µM) with Enterococcus faecalis [5]; 4 µg/mL (≈ 9.12 µM) in the test on Enterococcus faecium. In addition, the MIC in the test on Acinetobacter baumannii [6] is 128 µg/mL (≈ 292 µM); in the test with Acinetobacter baumannii [7] it was 64 µg/mL (≈ 146 µM); in the test with Pseudomonas aeruginosa [8], 64 µg/mL (≈ 146 µM); with Escherichia coli [9] it was 8 µg/mL (≈ 18.2 µM); in the test with Staphylococcus aureus [17], 4 µg/mL (≈ 9.12 µM); with Klebsiella pneumoniae [24], greater than 128 µg/mL. In addition, the MIC was greater than 128 µg/mL in the test with Klebsiella pneumoniae [25] and 4 µg/mL (≈ 9.12 µM) with Enterococcus faecalis [26].
Consider `CCCCCCCC/C=C\CCCCCCCCNC(=N)NCCCCCCCCN`, for which the MIC in the test with Pseudomonas aeruginosa [1] was greater than 128 µg/mL; in the test with Staphylococcus aureus [2], 4 µg/mL (≈ 9.16 µM); with Staphylococcus aureus [3], 4 µg/mL (≈ 9.16 µM); with Staphylococcus aureus [4] it was 2 µg/mL (≈ 4.58 µM); with Enterococcus faecalis [5], 2 µg/mL (≈ 4.58 µM); in the test with Enterococcus faecium, 4 µg/mL (≈ 9.16 µM). The minimum inhibitory concentration (MIC) with Acinetobacter baumannii [6] was 32 µg/mL (≈ 73.3 µM); in the test with Acinetobacter baumannii [7], 8 µg/mL (≈ 18.3 µM); in the test with Pseudomonas aeruginosa [8], greater than 128 µg/mL; in the test with Escherichia coli [9] it was 16 µg/mL (≈ 36.6 µM); with Staphylococcus aureus [17] it was 4 µg/mL (≈ 9.16 µM); in the test on Klebsiella pneumoniae [24], greater than 128 µg/mL. The values for the MIC in the test on Klebsiella pneumoniae [25] and in the test with Enterococcus faecalis [26] were 32 µg/mL (≈ 73.3 µM) and 4 µg/mL (≈ 9.16 µM), respectively.
